Molecules are shown by their SMILES. Activity calls are given as the source filed them. The calls are words filed in the database; no cut-off is given here.

Here are results for one molecule from ChEMBL document CHEMBL4316616, “Efficacy of TLR7 agonistic imidazoquinoline as immunochemotherapeutic agent against P. Berghei ANKA infected rodent host” (Bioorg Med Chem Lett, 2019).

Series [1] deals with Plasmodium berghei. The series can be described thus: Antiparasitic activity against Plasmodium berghei ANKA infected in Laca mouse assessed as increase in serum IL-27 level at 10 mg/kg, po administered for 4 days measured on day 10 by sandwich ELISA. It is filed as functional, organism-based. For orientation: In an ELISA, binding on a coated surface is turned into a signal by an enzyme label.

The test system of series [2] is Plasmodium berghei. The series can be described thus: Antiparasitic activity against Plasmodium berghei ANKA infected in Laca mouse assessed as reduction in CD4+ cell level in brain at 10 mg/kg, po administered for 4 days measured on day 10 and 21 by flow cytometry. It is filed as functional, organism-based. Background: A flow cytometer gives signals particle by particle.

The test system of series [3] is Plasmodium berghei. The series can be described thus: Antiparasitic activity against Plasmodium berghei ANKA infected in Laca mouse assessed as reduction in CD3+ cell level in brain at 10 mg/kg, po administered for 4 days measured on day 10 by flow cytometry. It is filed as functional, organism-based.
Series [4] concerns Plasmodium berghei. The experiment in a line: Antiparasitic activity against Plasmodium berghei ANKA infected in Laca mouse assessed as increase in Treg cell level in brain at 10 mg/kg, po administered for 4 days measured on day 10 by flow cytometry. It is filed as functional, organism-based.
Series [5] deals with Plasmodium berghei. The series can be described thus: Antiparasitic activity against Plasmodium berghei ANKA infected in Laca mouse assessed as decrease in serum TNFalpha level at 10 mg/kg, po administered for 4 days measured on day 10 by sandwich ELISA. It is filed as functional, organism-based.
The subject of series [6] is Plasmodium berghei. The series can be described thus: Antiparasitic activity against Plasmodium berghei ANKA infected in Laca mouse assessed as reduction in parasitemia at 10 mg/kg, po administered for 4 days measured up to day 15 by Giemsa-staining based assay. It is filed as functional, organism-based.
The subject of series [7] is Plasmodium berghei. The series can be described thus: Antiparasitic activity against Plasmodium berghei ANKA infected in Laca mouse assessed as parasitemia at 10 mg/kg, po administered for 4 days measured on day 21 by Giemsa-staining based assay. It is filed as functional.
The test system of series [8] is Plasmodium berghei. The series can be described thus: Antiparasitic activity against Plasmodium berghei ANKA infected in Laca mouse assessed as increase in serum IL-10 level at 10 mg/kg, po administered for 4 days measured on day 10 by sandwich ELISA. It is filed as functional, organism-based.
Series [9] can be described thus: Toxicity in Laca mouse infected with Plasmodium berghei ANKA assessed as death at 10 mg/kg, po administered for 4 days measured on day 21. It is filed as organism-based. The settings on record: in vivo, 96 h. The essentials: (§1)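 Groups of 6 mice, infected i.p. on D0 with 1x10⁶ P. berghei ANKA parasitized RBCs. Chloroquine 10 mg/kg given orally in 0.2 mL/mouse daily D0–D3. Infected PBS-dosed and uninfected controls were included. Mice were followed for survival, with parasitemia checked on Giemsa-stained thin blood smears of individual mice.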

Series [10] concerns Plasmodium berghei. The series can be described thus: Antimalarial activity against Plasmodium berghei ANKA infected in Swiss albino mouse assessed as reduction in parasitemia at 25 mg/kg, po for 4 days dosed 2 hrs post infection and measured 5 days post infection by Giemsa staining based Peter's 4 day test. It is filed as functional. Details: scale not given: the % may be the effect or the level left.

The subject of series [11] is Plasmodium berghei. The series can be described thus: Antiparasitic activity against Plasmodium berghei ANKA infected in Laca mouse assessed as increase in serum IL-12 level at 10 mg/kg, po administered for 4 days measured on day 10 by sandwich ELISA. It is filed as functional, organism-based.
The nature of series [12]: Toxicity in Laca mouse infected with Plasmodium berghei ANKA assessed as death at 10 mg/kg, po administered for 4 days measured after 21 days. It is filed as organism-based. The settings on record: in vivo, 504 h. The essentials: as §1
The subject of series [13] is Plasmodium berghei. The experiment in a line: Antiparasitic activity against Plasmodium berghei ANKA infected in Laca mouse assessed as reduction in CD8+ cell level in brain at 10 mg/kg, po administered for 4 days measured on day 10 by flow cytometry. It is filed as functional, organism-based.
The subject of series [14] is Plasmodium berghei. The series can be described thus: Antiparasitic activity against Plasmodium berghei ANKA infected in Laca mouse assessed as increase in CD3+ cell level in spleen at 10 mg/kg, po administered for 4 days measured on day 10 by flow cytometry. It is filed as functional, organism-based.
Series [15] concerns Plasmodium berghei. The series can be described thus: Antiparasitic activity against Plasmodium berghei ANKA infected in Laca mouse assessed as parasitemia at 10 mg/kg, po administered for 4 days measured on day 17 by Giemsa-staining based assay. It is filed as functional.
In series [16] the test system is Plasmodium berghei. The experiment in a line: Antiparasitic activity against Plasmodium berghei ANKA infected in Swiss albino mouse assessed as reduction in parasitemia at 10 mg/kg, po by Peter's 4 day test. It is filed as functional. On the set-up: scale not given: the % may be the effect or the level left.
Series [17] concerns Plasmodium berghei. The series can be described thus: Antiparasitic activity against Plasmodium berghei ANKA infected in Laca mouse assessed as increase in IFN-gamma level in serum at 10 mg/kg, po administered for 4 days measured on day 10 by sandwich ELISA.

As for `CCN(CC)CCCC(C)Nc1ccnc2cc(Cl)ccc12` (configuration not stated) [CHLOROQUINE], the result in the series on Plasmodium berghei [1], in the series on Plasmodium berghei [2], with Plasmodium berghei [3], in the series on Plasmodium berghei [4], with Plasmodium berghei [5] and in the series on Plasmodium berghei [6] was Active. The result with Plasmodium berghei [8], in the series with Plasmodium berghei [11], in the series on Plasmodium berghei [13], in the series with Plasmodium berghei [14] and with Plasmodium berghei [17] was Active. Moreover, the Activity in the series with Plasmodium berghei [7] was 10.76%; in [9], “Toxic”; with Plasmodium berghei [10], 89.04%; in series [12], “Toxic”; in the series on Plasmodium berghei [15] it was 5.99%; in the series on Plasmodium berghei [16], 58.3%.
